Assay results as given in ChEMBL document CHEMBL1125739, “A new class of HIV-1-specific 6-substituted acyclouridine derivatives: synthesis and anti-HIV-1 activity of 5- or 6-substituted analogues of 1-[(2-hydroxyethoxy)methyl]-6-(phenylthio)thymine (HEPT)” (J Med Chem, 1991).

Key:
[1] = system: Human immunodeficiency virus; assay: Effective concentration required to achieve 50% protection of MT-4 cells against the cytopathic effect of HIV-1 (HTLV-IIIB).; assay type: functional, organism-based; conditions: Human immunodeficiency virus 1, MT4
Method in brief: (§1)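 MT-4 cells at 2.5×10^5 cells/mL infected with 1000 CCID50 of the named HIV strain, then plated at once over a range of compound concentrations. Incubation at 37 °C for 4 days or 5 days. Viable cells read by MTT. EC50 is the concentration giving 50% protection from virus-induced cytopathic effect.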

[2] = system: MT4; assay: Cytotoxic concentration required to reduce the viability of mock-infected MT-4 cells by 50%; assay type: functional; conditions: Homo sapiens
Method in brief: (§2)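 Mock-infected MT-4 cells at 2.5×10^5 cells/mL plated with various concentrations of compound, run in parallel with the antiviral assay. Viable cells counted by MTT after 4 days or 5 days at 37 °C. CC50 is the concentration that lowers viability by 50%.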

[3] = system: MT4; assay: Selectivity Index measured as the ratio of CC50 to that of EC50 values.
[4] = system: Human immunodeficiency virus; assay: Effective concentration required to achieve 50% protection of MT-4 cells against the cytopathic effect of HIV-1 (HTLV-IIIB strain) and determined on 4th day after virus infection.; assay type: functional, organism-based; conditions: Human immunodeficiency virus 1, MT4; method in brief: as §1
[5] = system: Human immunodeficiency virus; assay: Effective concentration required to achieve 50% protection of MT-4 cells against the cytopathic effect of HIV-1 (HTLV-IIIRF strain) and determined on 4th day after virus infection.; assay type: functional, organism-based; conditions: Human immunodeficiency virus 1, MT4; method in brief: as §1
[6] = system: Human immunodeficiency virus; assay: Effective concentration required to achieve 50% protection of MT-4 cells against the cytopathic effect of HIV-2 ((LAV-2EHO strain) and determined on 4th day after virus infection.; assay type: functional, organism-based; conditions: Human immunodeficiency virus 1, MT4; method in brief: as §1
[7] = system: Human immunodeficiency virus; assay: Effective concentration required to achieve 50% protection of MT-4 cells against the cytopathic effect of HIV-2 (LAV-2ROD strain) and determined on 4th day after virus infection.; assay type: functional, organism-based; conditions: Human immunodeficiency virus 1, MT4; method in brief: as §1
[8] = system: Human immunodeficiency virus; assay: Cytotoxic concentration required to reduce the viability of mock-infected MT-4 cells (HIV-1 HTLV-IIIB strain) by 50% was determined on 4th day after virus infection.; assay type: functional; conditions: Human immunodeficiency virus 1, MT4; method in brief: as §2

| EC50 [1] [µM] | SMILES | CC50 [2] [µM] | Selectivity index [3] | EC50 [4] [µM] | EC50 [5] [µM] | EC50 [6] [µM] | EC50 [7] [µM] | CC50 [8] [µM] |
| --- | --- | --- | --- | --- | --- | --- | --- | --- |
| > 21 | O=c1[nH]c(=O)n(COCCO)c(Sc2ccccc2)c1Sc1ccccc1 | 21 | <1 | – | – | – | – | – |
| > 250 | CSc1c(C)c(=O)[nH]c(=O)n1COCCO | > 250 | – | – | – | – | – | – |
| > 250 | C=Cc1c(C)c(=O)[nH]c(=O)n1COCCO | > 250 | – | – | – | – | – | – |
| > 14 | Cc1c(C#Cc2ccccc2)n(COCCO)c(=O)[nH]c1=O | 14 | <1 | – | – | – | – | – |
| > 366 | Cc1c(C(=O)c2ccccc2)n(COCCO)c(=O)[nH]c1=O | 366 | <1 | – | – | – | – | – |
| > 327 | Cc1c(Nc2ccccc2)n(COCCO)c(=O)[nH]c1=O | 327 | <1 | – | – | – | – | – |
| > 180 | Cc1c(Br)n(COCCO)c(=O)[nH]c1=O | 180 | <1 | – | – | – | – | – |
| 8.2 | Cc1c(SC2CCCCC2)n(COCCO)c(=O)[nH]c1=O | 664 | 81 | 7.7 | 7.9 | > 250 | > 250 | 440 |
| > 3.4 | O=c1[nH]c(=O)n(COCCO)c(Sc2ccccc2)c1C#Cc1ccccc1 | 3.4 | <1 | – | – | – | – | – |
| 1.1 | C=Cc1c(Sc2ccccc2)n(COCCO)c(=O)[nH]c1=O | 76 | 69 | – | – | – | – | – |
| > 250 | Cc1c(Cl)n(COCCO)c(=O)[nH]c1=O | > 250 | – | – | – | – | – | – |
| > 377 | Cc1c(NC2CCCCC2)n(COCCO)c(=O)[nH]c1=O | 337 | <1 | – | – | – | – | – |
| 0.84 | O=c1[nH]c(=O)n(COCCO)c(Sc2ccccc2)c1C=C(c1ccccc1)c1ccccc1 | 21 | 25 | – | – | – | – | – |
| > 250 | Cc1c(/C=C/c2ccccc2)n(COCCO)c(=O)[nH]c1=O | > 250 | – | – | – | – | – | – |
| > 18 | C#Cc1c(Sc2ccccc2)n(COCCO)c(=O)[nH]c1=O | 18 | <1 | – | – | – | – | – |
| 3.6 | O=c1[nH]c(=O)n(COCCO)c(Sc2ccccc2)c1I | 20 | 5.6 | – | – | – | – | – |
| 6 | O=c1[nH]c(=O)n(COCCO)c(Sc2ccccc2)c1/C=C/c1ccccc1 | 95 | 16 | – | – | – | – | – |

| EC50 [1] [µM] | SMILES | CC50 [2] [µM] | Selectivity index [3] | EC50 [4] [µM] | EC50 [5] [µM] | EC50 [6] [µM] | EC50 [7] [µM] | CC50 [8] [µM] |
| --- | --- | --- | --- | --- | --- | --- | --- | --- |
| > 5.5 | C#Cc1c(C)c(=O)[nH]c(=O)n1COCCO | 5.5 | <1 | – | – | – | – | – |
| > 250 | C/C=C/c1c(C)c(=O)[nH]c(=O)n1COCCO | > 250 | – | – | – | – | – | – |
| 6.3 | Nc1ncnc2c1ncn2[C@H]1CC[C@@H](CO)O1 | 890 | 141 | – | – | – | – | – |
| 85 | Cc1c(Oc2ccccc2)n(COCCO)c(=O)[nH]c1=O | 345 | 4.1 | – | – | – | – | – |
| > 400 | Cc1c(C(O)c2ccccc2)n(COCCO)c(=O)[nH]c1=O (centres undefined) | 400 | <1 | – | – | – | – | – |
| > 250 | CC#Cc1c(C)c(=O)[nH]c(=O)n1COCCO | > 250 | – | – | – | – | – | – |
| 130 | CCCCSc1c(C)c(=O)[nH]c(=O)n1COCCO | > 250 | – | – | – | – | – | – |
| > 366 | Cc1c(SC(C)(C)C)n(COCCO)c(=O)[nH]c1=O | 366 | <1 | – | – | – | – | – |
| > 484 | COc1c(C)c(=O)[nH]c(=O)n1COCCO | 484 | <1 | – | – | – | – | – |
| > 400 | Cc1c(OC2CCCCC2)n(COCCO)c(=O)[nH]c1=O | 400 | <1 | – | – | – | – | – |
| > 12 | CC(C)C(=O)c1c(Sc2ccccc2)n(COCCO)c(=O)[nH]c1=O | 12 | <1 | – | – | – | – | – |
| > 13 | O=C(c1ccccc1)c1c(Sc2ccccc2)n(COCCO)c(=O)[nH]c1=O | 13 | <1 | – | – | – | – | – |
| > 250 | CCSc1c(C)c(=O)[nH]c(=O)n1COCCO | > 250 | – | – | – | – | – | – |
| > 23 | O=c1[nH]c(=O)n(COCCO)c(Sc2ccccc2)c1Cc1ccccc1 | 23 | <1 | – | – | – | – | – |
| > 19 | CC#Cc1c(Sc2ccccc2)n(COCCO)c(=O)[nH]c1=O | 19 | <1 | – | – | – | – | – |
| 0.3 | Nc1ccn([C@H]2CC[C@@H](CO)O2)c(=O)n1 [ZALCITABINE] | 40 | 133 | – | – | – | – | – |
| 0.016 | Cc1cn([C@H]2C[C@H](N=[N+]=[N-])[C@@H](CO)O2)c(=O)[nH]c1=O [ZIDOVUDINE] | 20 | 1250 | – | – | – | – | – |

| SMILES | EC50 [1] [µM] | CC50 [2] [µM] | Selectivity index [3] | EC50 [4] [µM] | EC50 [5] [µM] | EC50 [6] [µM] | EC50 [7] [µM] | CC50 [8] [µM] |
| --- | --- | --- | --- | --- | --- | --- | --- | --- |
| Cc1c(Cc2ccccc2)n(COCCO)c(=O)[nH]c1=O | 23 | 352 | 15 | – | – | – | – | – |
| Cc1c(Sc2ccccc2)n(COCCO)c(=O)[nH]c1=O [HEPT] | 7 | 740 | – | 6.5 | 8.1 | > 250 | > 250 | > 500 |
